Results gathered from unrelated publications.
Lines come from different studies, so protocols differ.
Target: Mitogen-activated protein kinase kinase kinase 3 (MAP3K3, Homo sapiens, UniProt Q99759)
One construct used (Q99759 1-626): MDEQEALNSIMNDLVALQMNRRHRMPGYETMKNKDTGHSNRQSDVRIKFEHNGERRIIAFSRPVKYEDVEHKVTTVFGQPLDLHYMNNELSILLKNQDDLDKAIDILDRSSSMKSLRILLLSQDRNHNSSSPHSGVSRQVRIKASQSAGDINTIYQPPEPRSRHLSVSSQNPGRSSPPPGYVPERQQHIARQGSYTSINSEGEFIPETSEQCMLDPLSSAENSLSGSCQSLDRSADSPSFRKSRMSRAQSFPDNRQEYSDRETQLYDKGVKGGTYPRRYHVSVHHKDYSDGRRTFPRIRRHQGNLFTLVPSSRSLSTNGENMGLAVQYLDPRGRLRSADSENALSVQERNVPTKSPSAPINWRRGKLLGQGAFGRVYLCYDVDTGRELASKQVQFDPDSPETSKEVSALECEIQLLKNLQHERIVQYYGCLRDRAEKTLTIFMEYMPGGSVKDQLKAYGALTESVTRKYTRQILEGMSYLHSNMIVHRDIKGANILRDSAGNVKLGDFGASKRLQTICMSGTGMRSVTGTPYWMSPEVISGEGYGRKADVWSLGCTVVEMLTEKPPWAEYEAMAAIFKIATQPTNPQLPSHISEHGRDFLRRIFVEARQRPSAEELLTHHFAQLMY

Nc1ncc2c(n1)-c1c([nH]c3ccc(C#CC4CC4)cc13)CCCC2 — remaining binding (binding; competition with immobilised ligand; 1 µM): 89%
COc1ccnn2ncc(-c3ccnc(N(C)C)n3)c12 — remaining binding (binding; 1 µM): 72%
O=C(Nc1c[nH]nc1C(=O)NC1CCNCC1)c1cc(F)cc(F)c1 — remaining binding (binding; competition with immobilised ligand; 1 µM): 89%
O=C(c1ccc(Nc2ncc(Cl)c(-c3cc4ccccc4s3)n2)cc1)N1CCC(N2CCCC2)CC1 — remaining binding (binding; competition with immobilised ligand; 1 µM): 34%
c1cncc(-c2cccc(Nc3nccc(NC4CCCCC4)n3)c2)c1 — remaining binding (binding; competition with immobilised ligand; 10 µM): 41%
COc1ncc2cc3ccccc3nc2c1C#N — remaining binding (cell-free assay; competition with immobilised ligand; 5 µM): 95%
O=C(NCCCN1CCOCC1)c1ccc(Nc2nccc(-c3cc4ccccc4s3)n2)cc1 — remaining binding (binding; competition with immobilised ligand; 1 µM): 65%
F[C@@H]1CCN(c2nccc(-c3cnn4ncccc34)n2)C1 — remaining binding (binding; 1 µM): 100%
O=C(O)[C@H]1[C@H](Cn2nnc3ccccc3c2=O)CC[C@@H]1C(=O)c1ccc(OCCC2CCOCC2)cc1 — remaining binding (cell-free assay; competition with immobilised ligand; 1 µM): 100%
CCN1CCN(Cc2ccc(C(=O)Nc3ccc(C)c(Oc4ccc5c(c4)CC(=O)N5)c3)cc2C(F)(F)F)CC1 — remaining binding (binding; competition with immobilised ligand; 1 µM): 100%
O=C(Nc1cccnn1)N1CC(C/C=C/c2cncc(Oc3ccc(C(F)(F)F)cn3)n2)C1 — remaining binding (cell-free assay; competition with immobilised ligand; 1 µM): 79%
COc1cnc(Nc2cccc(S(N)(=O)=O)c2)nc1N1CCN(c2ccccc2)CC1 — remaining binding (binding; competition with immobilised ligand; 1 µM): 82%
N[C@H]1CCN(c2nccc(-c3cnn4ncccc34)n2)C1 — remaining binding (binding; 1 µM): 100%
C[C@@H](c1ccc(-n2cnc3c(N)ncnc32)cc1)N1CCc2nn(C)c(Cc3ccccc3)c2C1=O — remaining binding (binding; competition with immobilised ligand; 0.1 µM): 79%
CC(=O)N1CCC(c2ccc(C(=O)NC(=N)N)cc2C(F)(F)F)CC1 — remaining binding (cell-free assay; competition with immobilised ligand; 1 µM): 90%
CN(C)c1ncc(F)c(-c2cnn3ncccc23)n1 — remaining binding (binding; 1 µM): 90%
Nc1c(C(=O)NCc2ccc(C(=O)NCCCC3CCCCC3)cc2)cnn1-c1ccccc1 — remaining binding (cell-free assay; competition with immobilised ligand; 0.1 µM): 100%
Cc1cnc(Nc2ccc(C(=O)N3CCC(N4CCCC4)CC3)cc2)nc1-c1cc2ccccc2s1 — remaining binding (binding; competition with immobilised ligand; 1 µM): 19%
CS(=O)(=O)NCC[C@H](NC(=O)c1cncc2c1cnn2-c1ccc(F)cc1)c1ccnc(S(C)(=O)=O)c1 — remaining binding (cell-free assay; competition with immobilised ligand; 1 µM): 100%
C[C@H]1CCN(c2nccc(-c3cnn4ncccc34)n2)C1 — remaining binding (binding; 1 µM): 59%
O=C(N1CCS(=O)(=O)CC1)N1C[C@H](c2ccc(OC(F)(F)F)cc2)C[C@H](c2nc(C3CC3)no2)C1 — remaining binding (cell-free assay; competition with immobilised ligand; 1 µM): 100%
Cc1cnn2ncc(-c3ccnc(N(C)C)n3)c2c1 — remaining binding (binding; 1 µM): 47%
